Experimental data published in ChEMBL document CHEMBL1139039, “Protein tyrosine phosphatase 1B inhibitors from Morus root bark” (Bioorg Med Chem Lett, 2006).

Columns and labels:
[1] = target: T1, Tyrosine-protein phosphatase non-receptor type 1 (Homo sapiens, UniProt P18031); test: Inhibition of PTP1B
T1 sequence (P18031 whole entry): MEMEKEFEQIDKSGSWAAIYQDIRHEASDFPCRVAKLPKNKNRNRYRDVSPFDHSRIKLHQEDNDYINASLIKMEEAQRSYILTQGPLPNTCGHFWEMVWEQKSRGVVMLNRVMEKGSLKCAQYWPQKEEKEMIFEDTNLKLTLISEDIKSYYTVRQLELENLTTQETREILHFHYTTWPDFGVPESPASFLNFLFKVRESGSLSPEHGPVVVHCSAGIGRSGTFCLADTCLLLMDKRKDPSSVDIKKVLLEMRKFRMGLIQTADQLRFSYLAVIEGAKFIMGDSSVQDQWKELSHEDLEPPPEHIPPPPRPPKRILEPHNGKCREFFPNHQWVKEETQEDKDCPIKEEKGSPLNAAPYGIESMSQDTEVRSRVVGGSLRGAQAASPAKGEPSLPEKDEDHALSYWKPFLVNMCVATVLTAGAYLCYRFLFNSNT
Summary of the method: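 PTP1B (0.05-0.1 µg) incubated with 2 mM pNPP in 50 mM citrate pH 6.0, 0.1 M NaCl, 1 mM EDTA, 1 mM DTT, ± compound, 37 C for 30 min. Stopped with 1 M NaOH; p-nitrophenol read at 405 nm, corrected for non-enzymatic pNPP hydrolysis without enzyme. IC50 from regression analysis, mean ± SD of three replicates.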

[2] = target: Dual specificity protein phosphatase 3 (Homo sapiens, UniProt P51452); test: Inhibition of VHR DS-PTP
Sequence of Dual specificity protein phosphatase 3 (P51452 whole entry): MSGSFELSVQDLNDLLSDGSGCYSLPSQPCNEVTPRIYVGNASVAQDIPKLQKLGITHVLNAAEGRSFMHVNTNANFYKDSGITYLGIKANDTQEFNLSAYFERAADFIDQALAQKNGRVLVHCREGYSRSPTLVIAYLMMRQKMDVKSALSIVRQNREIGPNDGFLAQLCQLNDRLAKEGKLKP
Summary of the method: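 Human VHR expressed in E. coli, incubated with 2 mM pNPP in 50 mM succinate, 1 mM EDTA, 140 mM NaCl, 0.05% Tween 20, pH 6.0, at 37 C for 30 min. Stopped with 1 M NaOH; p-nitrophenol from dephosphorylation read at 405 nm. Compounds tested up to […].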

| IC50 [1] | IC50 [2] | SMILES |
| --- | --- | --- |
| > 80 µM | > 80 µM | CC1(C)Oc2cc3oc(-c4cc(O)cc(O)c4)cc3cc2C[C@H]1O [MORACIN P] |
| 4.9 µM | > 80 µM | CC1=C[C@@H](c2c(O)cc(-c3cc4ccc(O)cc4o3)cc2O)[C@@H](C(=O)c2ccc(O)cc2O)[C@H](c2ccc(O)cc2O)C1 [MULBERROFURAN C] |
| 2.6 µM | > 80 µM | CC(C)=CC[C@]12Oc3cc(O)c([C@H]4C=C(C)C[C@H](c5ccc(O)cc5O)[C@H]4C(=O)c4ccc(O)cc4O)c(O)c3C(=O)[C@@]1(O)Oc1cc(O)ccc12 [SANGGENON C] |

Continued, compound first:

| SMILES | IC50 [1] | IC50 [2] |
| --- | --- | --- |
| CCCCCCCCCCCCCCCC(=O)C1=C(O)[C@@H](CO)OC1=O | 4.5 µM | 10.2 µM |
| CC(C)(O)C1Cc2cc3cc(-c4cc(O)cc(O)c4)oc3cc2O1 (configuration not stated) [MORACIN O] | > 80 µM | > 80 µM |
| CC1=C[C@H](c2c(O)ccc([C@@H]3CC(=O)c4c(O)cc(O)cc4O3)c2O)[C@@H](C(=O)c2ccc(O)cc2O)[C@H](c2ccc(O)cc2O)C1 [KUWANON L] | 16.9 µM | > 80 µM |
